Data as given in ChEMBL document CHEMBL1142699 (J Med Chem, 2005).
Numbered stars: 1 amine (or outer) side, 2 acyl side, 3 side chain; on linkers, the order of the positions; unused ones are H or OH. Square brackets hold non-standard residues; d marks the D form. Peptide text beside a SMILES is read from it. X1 = N[C@@H](Cc1ccccc1)CN(CC(=O)[*:2])[*:1]

Tests used:
[1] = molecular target: Nociceptin receptor (Mus musculus) (UniProt P35377); assay: Maximal inhibition of electrically evoked contraction of mouse vas deferens; Effect evident only in some tissues; type: functional; details: filed as agonist
[2] = molecular target: Nociceptin receptor (Mus musculus) (UniProt P35377); assay: Inhibition of electrically evoked contraction of mouse vas deferens; Effect evident only in some tissues; type: functional; details: filed as agonist
[3] = molecular target: Nociceptin receptor (Cavia porcellus) (UniProt P47748); assay: Inhibition of electrically evoked contraction of guinea pig ileum; Effect evident only in some tissues; type: functional, tissue-based; details: filed as agonist
[4] = molecular target: Nociceptin receptor (Mus musculus) (UniProt P35377); assay: Antagonistic potency against N/OFQ in electrically evoked contraction of mouse vas deferens at 0.1 uM; type: functional, tissue-based
Method in brief: (§1)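 Male Swiss mice (25-30 g). Vas deferens in 5 mL baths of Mg2+-free Krebs at 33 °C, 0.3 g tension, field-stimulated with supramaximal 1 ms pulses at 0.05 Hz, isotonic recording.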

[5] = molecular target: Nociceptin receptor (Cavia porcellus) (UniProt P47748); assay: Maximal inhibition of electrically evoked contraction of guinea pig ileum; Effect evident only in some tissues; type: functional, tissue-based; details: filed as agonist
[6] = molecular target: Nociceptin receptor (Cavia porcellus) (UniProt P47748); assay: Maximal inhibition of electrically evoked contraction of guinea pig ileum; type: functional, tissue-based
[7] = molecular target: Nociceptin receptor (Mus musculus) (UniProt P35377); assay: Maximal inhibition of electrically evoked contraction of mouse vas deferens; type: functional, tissue-based
[8] = molecular target: Nociceptin receptor (Mus musculus) (UniProt P35377); assay: Antagonistic potency against N/OFQ in electrically evoked contraction of mouse vas deferens at 1 uM; type: functional, tissue-based; method in brief: as §1
[9] = molecular target: Nociceptin receptor (Cavia porcellus) (UniProt P47748); assay: Antagonistic potency against N/OFQ in electrically evoked contractions of guinea pig ileum at 1 uM; type: functional, tissue-based
Nociceptin receptor [10] = molecular target: T1, Nociceptin receptor (Homo sapiens, UniProt P41146); assay: Receptor binding affinity for recombinant human N/OFQ peptide receptor (NOP) expressed in chinese hamster ovary cells; type: cell-based, CHO
Nociceptin receptor [11] = molecular target: T1, Nociceptin receptor; assay: Inhibition of forskolin stimulated cAMP levels in CHO cells expressing the human NOP receptor (CHOhNOP)
Nociceptin receptor [12] = molecular target: T1, Nociceptin receptor; assay: Agonist potency against GTPgammaS binding in CHO cell membranes expressing the human NOP receptor (CHOhNOP)
Nociceptin receptor [13] = molecular target: Nociceptin receptor (Cavia porcellus, UniProt P47748); assay: Inhibition of electrically evoked contraction of guinea pig ileum; type: functional, tissue-based
Method in brief: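 Guinea pig ileum from albino animals (250-300 g), in Krebs at 37 °C under 0.3 g resting tension. Field-stimulated with 1 ms supramaximal pulses at 0.05 Hz; twitches recorded isotonically. After ~1 h equilibration, cumulative concentration-response curves in 0.5 log steps. […] 5-8 experiments.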

Nociceptin receptor [14] = molecular target: Nociceptin receptor (Mus musculus, UniProt P35377); assay: Inhibition of electrically evoked contraction of mouse vas deferens; type: functional
Method in brief: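 Vas deferens from male Swiss mice (25-30 g), in Mg2+-free Krebs at 33 °C under 0.3 g resting tension. Field-stimulated with 1 ms supramaximal pulses at 0.05 Hz; twitches recorded isotonically. After ~1 h equilibration, cumulative concentration-response curves in 0.5 log steps. […] 5-8 experiments.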

Nociceptin receptor (Mus musculus), sequence (P35377 whole entry): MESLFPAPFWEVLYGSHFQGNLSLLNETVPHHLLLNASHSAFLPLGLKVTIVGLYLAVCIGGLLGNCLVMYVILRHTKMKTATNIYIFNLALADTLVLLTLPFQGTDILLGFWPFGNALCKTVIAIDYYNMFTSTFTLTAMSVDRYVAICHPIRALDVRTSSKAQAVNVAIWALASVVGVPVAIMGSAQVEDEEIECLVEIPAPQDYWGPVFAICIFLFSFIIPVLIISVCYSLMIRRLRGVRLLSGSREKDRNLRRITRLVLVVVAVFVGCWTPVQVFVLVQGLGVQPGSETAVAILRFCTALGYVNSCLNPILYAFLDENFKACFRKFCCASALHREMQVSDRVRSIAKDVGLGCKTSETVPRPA
T1 sequence (P41146 whole entry): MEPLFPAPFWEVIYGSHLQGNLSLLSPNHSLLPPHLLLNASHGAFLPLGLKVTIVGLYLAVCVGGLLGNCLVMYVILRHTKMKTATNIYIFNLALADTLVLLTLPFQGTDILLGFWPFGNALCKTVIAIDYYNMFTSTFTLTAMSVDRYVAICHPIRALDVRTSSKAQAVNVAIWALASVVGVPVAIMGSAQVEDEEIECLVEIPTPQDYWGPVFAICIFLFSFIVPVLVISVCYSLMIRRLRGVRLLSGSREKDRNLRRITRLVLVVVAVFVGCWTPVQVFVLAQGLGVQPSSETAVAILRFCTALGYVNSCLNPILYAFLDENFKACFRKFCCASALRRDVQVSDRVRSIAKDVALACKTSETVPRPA
Nociceptin receptor (Cavia porcellus), sequence (P47748 whole entry): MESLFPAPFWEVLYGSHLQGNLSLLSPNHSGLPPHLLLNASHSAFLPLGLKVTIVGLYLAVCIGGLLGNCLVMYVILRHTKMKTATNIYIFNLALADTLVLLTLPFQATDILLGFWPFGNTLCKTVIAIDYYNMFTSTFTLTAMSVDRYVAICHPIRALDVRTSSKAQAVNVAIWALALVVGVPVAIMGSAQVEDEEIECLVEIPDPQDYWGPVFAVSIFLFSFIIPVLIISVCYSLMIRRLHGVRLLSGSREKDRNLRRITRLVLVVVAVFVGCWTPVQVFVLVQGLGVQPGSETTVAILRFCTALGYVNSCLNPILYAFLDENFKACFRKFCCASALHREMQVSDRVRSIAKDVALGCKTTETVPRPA
Nociceptin receptor (Mus musculus, UniProt P35377), sequence (P35377 whole entry): as the sequence (P35377 whole entry) above
Nociceptin receptor (Cavia porcellus, UniProt P47748), sequence (P47748 whole entry): as the sequence (P47748 whole entry) above

Structure (SMILES): C[C@H](NC(=O)CNC(=O)[C@@H](NC(=O)[C@H](Cc1ccc(F)cc1)NC(=O)CNC(=O)CNC(=O)CNCc1ccccc1)[C@@H](C)O)C(=O)N[C@@H](CCCN=C(N)N)C(=O)N[C@@H](CCCCN)C(=O)N[C@@H](CO)C(=O)N[C@@H](C)C(=O)N[C@@H](CCCN=C(N)N)C(=O)N[C@@H](CCCCN)C(=O)N[C@@H](CCCN=C(N)N)C(=O)N[C@@H](CCCCN)C(=O)N[C@@H](CC(N)=O)C(=O)N[C@@H](CCC(=O)N(N)N)C(=O)NN
- Emax [1]: Agonist
- Activity [2]: Agonist
- Log EC50 [3]: Agonist
- pKb [4]: 7.97
- pKb ([4]; Cavia porcellus): 7.82
- Emax [5]: Agonist

Structure (SMILES): C[C@H](NC(=O)CNC(=O)[C@@H](NC(=O)[C@H](Cc1ccc(F)cc1)NC(=O)CNC(=O)CNC(=O)[C@@H](N)Cc1ccccc1)[C@@H](C)O)C(=O)N[C@@H](CCCN=C(N)N)C(=O)N[C@@H](CCCCN)C(=O)N[C@@H](CO)C(=O)N[C@@H](C)C(=O)N[C@@H](CCCN=C(N)N)C(=O)N[C@@H](CCCCN)C(=O)N[C@@H](CCCN=C(N)N)C(=O)N[C@@H](CCCCN)C(=O)N[C@@H](CC(N)=O)C(=O)N[C@@H](CCC(=O)N(N)N)C(=O)NN
- Emax [6]: 55%
- Emax [7]: 94%

Structure (SMILES): CC(C)C[C@H](NC(=O)[C@H](CCCCN)NC(=O)[C@H](CCCN=C(N)N)NC(=O)[C@H](C)NC(=O)[C@H](CO)NC(=O)[C@H](CCCCN)NC(=O)[C@H](CCCN=C(N)N)NC(=O)[C@H](C)NC(=O)CNC(=O)[C@@H](NC(=O)[C@H](Cc1ccc(F)cc1)NC(=O)CNC(=O)CNC(=O)CNCc1ccccc1)[C@@H](C)O)C(=O)N[C@@H](C)C(=O)N[C@@H](CC(N)=O)C(=O)N[C@@H](CCC(N)=O)C(N)=O
- pKb [8]: 6.61
- pKb [9]: 7.16
- Emax [1]: Agonist
- Activity [2]: Agonist
- Log EC50 [3]: Agonist
- Emax [5]: Agonist

Structure (SMILES): C[C@H](NC(=O)CNC(=O)[C@@H](NC(=O)[C@H](Cc1ccccc1)NC(=O)CNC(=O)CNC(=O)CNCc1ccccc1)[C@@H](C)O)C(=O)N[C@@H](CCCN=C(N)N)C(=O)N[C@@H](CCCCN)C(=O)N[C@@H](CO)C(=O)N[C@@H](C)C(=O)N[C@@H](CCCN=C(N)N)C(=O)N[C@@H](CCCCN)C(=O)N[C@@H](CCCN=C(N)N)C(=O)N[C@@H](CCCCN)C(=O)N[C@@H](CC(N)=O)C(=O)N[C@@H](CCC(N)=O)C(N)=O
- Ki (Nociceptin receptor [10]): 129 pM

Structure (SMILES): C[C@H](NC(=O)CNC(=O)[C@@H](NC(=O)[C@H](Cc1ccccc1)NC(=O)CNC(=O)CNC[C@@H](N)Cc1ccccc1)[C@@H](C)O)C(=O)N[C@@H](CCCN=C(N)N)C(=O)N[C@@H](CCCCN)C(=O)N[C@@H](CO)C(=O)N[C@@H](C)C(=O)N[C@@H](CCCN=C(N)N)C(=O)N[C@@H](CCCCN)C(=O)N[C@@H](CCCN=C(N)N)C(=O)N[C@@H](CCCCN)C(=O)N[C@@H](CC(N)=O)C(=O)N[C@@H](CCC(N)=O)C(N)=O (H-[X1]GFTGARKSARKRKNQ-NH2)
- Ki (Nociceptin receptor [10]): 31.6 pM
- EC50 (Nociceptin receptor [11]): 240 pM
- EC50 (Nociceptin receptor [12]): 933 pM

Structure (SMILES): C[C@H](NC(=O)CNC(=O)[C@@H](NC(=O)[C@H](Cc1ccccc1)NC(=O)CNC(=O)CNC(=O)[C@@H](N)Cc1ccccc1)[C@@H](C)O)C(=O)N[C@@H](CCCN=C(N)N)C(=O)N[C@@H](CCCCN)C(=O)N[C@@H](CO)C(=O)N[C@@H](C)C(=O)N[C@@H](CCCN=C(N)N)C(=O)N[C@@H](CCCCN)C(=O)N[C@@H](CCCN=C(N)N)C(=O)N[C@@H](CCCCN)C(=O)N[C@@H](CC(N)=O)C(=O)N[C@@H](CCC(=O)N(N)N)C(=O)NN
- Emax [6]: 52%
- Emax [7]: 95%

Structure (SMILES): CC(C)C[C@H](NC(=O)[C@H](CCCCN)NC(=O)[C@H](CCCN=C(N)N)NC(=O)[C@H](C)NC(=O)[C@H](CO)NC(=O)[C@H](CCCCN)NC(=O)[C@H](CCCN=C(N)N)NC(=O)[C@H](C)NC(=O)CNC(=O)[C@@H](NC(=O)[C@H](Cc1ccccc1)NC(=O)CNC(=O)CNC(=O)[C@@H](N)Cc1ccccc1)[C@@H](C)O)C(=O)N[C@@H](C)C(=O)N[C@@H](CC(N)=O)C(=O)N[C@@H](CCC(N)=O)C(=O)O [NOCICEPTIN]
- EC50 (Nociceptin receptor [13]): 5250 pM
- EC50 (Nociceptin receptor [14]): 5370 pM
